From ChEMBL document CHEMBL5376013, “Design, synthesis and biological evaluation of novel morpholinopyrimidine-5-carbonitrile derivatives as dual PI3K/mTOR inhibitors” (RSC Med Chem, 2024)

Assays:
Assay type in all cases: functional
Conditions in all cases: read-out: GI
DU-145 = assay: Antitumor activity against human DU-145 cells assessed as growth inhibition at 10 uM relative to control
How it was run: (§1)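 After drug addition, plates were incubated 48 h at 37 °C under 5% CO2. Adherent cells were fixed with cold TCA (10% final, 60 min, 4 °C) and suspension cells with 16% final TCA. Staining used 0.4% SRB in 1% acetic acid, solubilized in 10 mM trizma, read at A515. Percent growth was calculated from time-zero, control and treated absorbances.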

A549 = assay: Antitumor activity against human A549 cells assessed as growth inhibition at 10 uM relative to control; how it was run: as §1
BT-549 = assay: Antitumor activity against human BT-549 cells assessed as growth inhibition at 10 uM relative to control; how it was run: as §1
CCRF-CEM = assay: Antitumor activity against human CCRF-CEM cells assessed as growth inhibition at 10 uM relative to control; how it was run: as §1
K562 = assay: Antitumor activity against human K562 cells assessed as growth inhibition at 10 uM relative to control; how it was run: as §1
HCT-15 = assay: Antitumor activity against human HCT-15 cells assessed as growth inhibition at 10 uM relative to control; how it was run: as §1
MCF7 = assay: Antitumor activity against human MCF7 cells assessed as growth inhibition at 10 uM relative to control; how it was run: as §1
OVCAR-3 = assay: Antitumor activity against human OVCAR-3 cells assessed as growth inhibition at 10 uM relative to control; how it was run: as §1
LOX IMVI = assay: Antitumor activity against human LOX IMVI cells assessed as growth inhibition at 10 uM relative to control; how it was run: as §1
MDA-MB-468 = assay: Antitumor activity against human MDA-MB-468 cells assessed as growth inhibition at 10 uM relative to control; how it was run: as §1
MOLT-4 = assay: Antitumor activity against human MOLT-4 cells assessed as growth inhibition at 10 uM relative to control; how it was run: as §1
OVCAR-8 = assay: Antitumor activity against human OVCAR-8 cells assessed as growth inhibition at 10 uM relative to control; how it was run: as §1
PC-3 = assay: Antitumor activity against human PC-3 cells assessed as growth inhibition at 10 uM relative to control; how it was run: as §1
ACHN = assay: Antitumor activity against human ACHN cells assessed as growth inhibition at 10 uM relative to control; how it was run: as §1

SMILES: Cc1cc(C)n(-c2nc(-c3ccc(Cl)cc3)c(C#N)c(N3CCOCC3)n2)n1
- inhibition of growth at 10 µM (DU-145): < 1%
- inhibition of growth at 10 µM (A549): < 1%
- inhibition of growth at 10 µM (BT-549): 30.5%
- inhibition of growth at 10 µM (CCRF-CEM): < 1%
- inhibition of growth at 10 µM (K562): < 1%
- inhibition of growth at 10 µM (HCT-15): < 1%
- inhibition of growth at 10 µM (MCF7): < 16%
- inhibition of growth at 10 µM (OVCAR-3): 12.1%
- inhibition of growth at 10 µM (LOX IMVI): 20.1%
- inhibition of growth at 10 µM (MDA-MB-468): < 1%
- inhibition of growth at 10 µM (MOLT-4): 13.3%
- inhibition of growth at 10 µM (OVCAR-8): < 1%
- inhibition of growth at 10 µM (PC-3): < 1%
- inhibition of growth at 10 µM (ACHN): 11.8%

SMILES: N#Cc1c(-c2ccc(Cl)cc2)nc(N/N=C2/C(=O)Nc3ccccc32)nc1N1CCOCC1
- inhibition of growth at 10 µM (DU-145): < 1%
- inhibition of growth at 10 µM (A549): 12.9%
- inhibition of growth at 10 µM (BT-549): < 1%
- inhibition of growth at 10 µM (CCRF-CEM): < 1%
- inhibition of growth at 10 µM (K562): < 1%
- inhibition of growth at 10 µM (HCT-15): 1%
- inhibition of growth at 10 µM (MCF7): 1%
- inhibition of growth at 10 µM (OVCAR-3): < 1%
- inhibition of growth at 10 µM (LOX IMVI): < 1%
- inhibition of growth at 10 µM (MDA-MB-468): < 1%
- inhibition of growth at 10 µM (MOLT-4): < 1%
- inhibition of growth at 10 µM (OVCAR-8): < 1%
- inhibition of growth at 10 µM (PC-3): < 1%
- inhibition of growth at 10 µM (ACHN): < 1%

SMILES: N#Cc1c(-c2ccc(Cl)cc2)nc(NN2C(=O)c3ccccc3C2=O)nc1N1CCOCC1
- inhibition of growth at 10 µM (DU-145): < 1%
- inhibition of growth at 10 µM (A549): < 1%
- inhibition of growth at 10 µM (BT-549): < 1%
- inhibition of growth at 10 µM (CCRF-CEM): < 1%
- inhibition of growth at 10 µM (K562): < 1%
- inhibition of growth at 10 µM (HCT-15): < 1%
- inhibition of growth at 10 µM (MCF7): 1%
- inhibition of growth at 10 µM (OVCAR-3): < 1%
- inhibition of growth at 10 µM (LOX IMVI): < 1%
- inhibition of growth at 10 µM (MDA-MB-468): < 1%
- inhibition of growth at 10 µM (MOLT-4): < 1%
- inhibition of growth at 10 µM (OVCAR-8): < 1%
- inhibition of growth at 10 µM (PC-3): < 1%
- inhibition of growth at 10 µM (ACHN): < 1%

SMILES: N#Cc1c(-c2ccc(Cl)cc2)nc(N/N=C/c2cccc(Br)c2)nc1N1CCOCC1
- inhibition of growth at 10 µM (DU-145): 40.4%
- inhibition of growth at 10 µM (A549): 19.6%
- inhibition of growth at 10 µM (BT-549): < 1%
- inhibition of growth at 10 µM (CCRF-CEM): 49.7%
- inhibition of growth at 10 µM (K562): 87.4%
- inhibition of growth at 10 µM (HCT-15): 91.6%
- inhibition of growth at 10 µM (MCF7): < 27.5%
- inhibition of growth at 10 µM (OVCAR-3): < 1%
- inhibition of growth at 10 µM (LOX IMVI): 20.2%
- inhibition of growth at 10 µM (MDA-MB-468): 23.3%
- inhibition of growth at 10 µM (MOLT-4): 63.9%
- inhibition of growth at 10 µM (OVCAR-8): < 1%
- inhibition of growth at 10 µM (PC-3): 38.8%
- inhibition of growth at 10 µM (ACHN): 28.5%

SMILES: N#Cc1c(-c2ccc(Cl)cc2)nc(N/N=C2/C(=O)Nc3ccc(Br)cc32)nc1N1CCOCC1
- inhibition of growth at 10 µM (DU-145): < 1%
- inhibition of growth at 10 µM (A549): < 1%
- inhibition of growth at 10 µM (BT-549): < 1%
- inhibition of growth at 10 µM (CCRF-CEM): < 1%
- inhibition of growth at 10 µM (K562): < 1%
- inhibition of growth at 10 µM (HCT-15): 1%
- inhibition of growth at 10 µM (MCF7): 1%
- inhibition of growth at 10 µM (OVCAR-3): < 1%
- inhibition of growth at 10 µM (LOX IMVI): 14.6%
- inhibition of growth at 10 µM (MDA-MB-468): < 1%
- inhibition of growth at 10 µM (MOLT-4): < 1%
- inhibition of growth at 10 µM (OVCAR-8): < 1%
- inhibition of growth at 10 µM (PC-3): < 1%
- inhibition of growth at 10 µM (ACHN): < 1%

SMILES: N#Cc1c(-c2ccc(Cl)cc2)nc(N/N=C2/C(=O)Nc3ccc(Cl)cc32)nc1N1CCOCC1
- inhibition of growth at 10 µM (DU-145): < 1%
- inhibition of growth at 10 µM (A549): < 1%
- inhibition of growth at 10 µM (BT-549): < 1%
- inhibition of growth at 10 µM (CCRF-CEM): < 1%
- inhibition of growth at 10 µM (K562): < 1%
- inhibition of growth at 10 µM (HCT-15): 1%
- inhibition of growth at 10 µM (MCF7): 1%
- inhibition of growth at 10 µM (OVCAR-3): < 1%
- inhibition of growth at 10 µM (LOX IMVI): 16.8%
- inhibition of growth at 10 µM (MDA-MB-468): < 1%
- inhibition of growth at 10 µM (MOLT-4): < 1%
- inhibition of growth at 10 µM (OVCAR-8): < 1%
- inhibition of growth at 10 µM (PC-3): < 1%
- inhibition of growth at 10 µM (ACHN): < 1%

SMILES: N#Cc1c(-c2ccc(Cl)cc2)nc(N/N=C/c2ccco2)nc1N1CCOCC1
- inhibition of growth at 10 µM (DU-145): 14.6%
- inhibition of growth at 10 µM (A549): 21.1%
- inhibition of growth at 10 µM (BT-549): 41.5%
- inhibition of growth at 10 µM (CCRF-CEM): 11.3%
- inhibition of growth at 10 µM (K562): < 1%
- inhibition of growth at 10 µM (HCT-15): 19.7%
- inhibition of growth at 10 µM (MCF7): < 73.8%
- inhibition of growth at 10 µM (OVCAR-3): 33.4%
- inhibition of growth at 10 µM (LOX IMVI): 21.3%
- inhibition of growth at 10 µM (MDA-MB-468): 69.1%
- inhibition of growth at 10 µM (MOLT-4): 17%
- inhibition of growth at 10 µM (OVCAR-8): 21.1%
- inhibition of growth at 10 µM (PC-3): 31.7%
- inhibition of growth at 10 µM (ACHN): 23.3%
